1 molecule from ChEMBL document CHEMBL4354813, “Design, Synthesis, and Pharmacological Evaluation of Potent Positive Allosteric Modulators of the Glucagon-like Peptide-1 Receptor (GLP-1R)” (J Med Chem, 2020) can be followed below.

Calls of active or inactive are those of the source. The calls are words filed in the database; no cut-off is given here.

Data set [1] in a line: Clearance in Wistar rat at 3 mg/kg, iv administered as single dose treated 2 hrs after dosing with 40 mg/kg, po OATP/MRP2 inhibitor rifampicin and measured up to 24 hrs ESI-LC/MS-MS analysis. It counts as ADME, organism-based. To be noted: in vivo. An outline of the steps:
(§1)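 Male Wistar rats (n=3 per route) pretreated orally with rifampicin 40 mg/kg (0.6% methylcellulose, 0.5% Tween 80 in water) 2 h before compound, given 3 mg/kg i.v. in Glycoferol/Cremophor-water solution or 10 mg/kg p.o. wet-milled suspension. Plasma sampled up to 24 h; ESI-LC/MS-MS after acetonitrile precipitation (LOQ 1 ng/mL); noncompartmental analysis.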

Data set [2] in a line: Chemical stability in presence of GSH. It counts as physicochemical.
Data set [3] in a line: Drug recovery in iv dosed rat bile assessed as metabolically unchanged compound level in rat fistula study. To be noted: read-out: Drug recovery. It counts as ADME, organism-based.
The subject of data set [4] is Mus musculus. The data set can be described thus: Suppression of blood glucose concentration in GLP-1R (-/-) C57Bl/6J mouse model at 30 mg/kg, po dosed 1 hrs before test and treated with 60 mg/kg, po OATP/MRP2 inhibitor rifampicin 2.5 hrs prior to oral glucose-tolerance test. It counts as functional, organism-based. In a few lines: (§2)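 GLP-1R-/- male mice aged 10 weeks, n=6, fasted overnight. Rifampicin 60 mg/kg p.o. 2.5 h before the oGTT, compound p.o. 1 h before, with or without GLP1(9-36)NH2 i.p. 15 min before. Glucose 2 g/kg orally. Tail-vein blood glucose by glucometer at 0, 15, 30, 60 and 90 min.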

Data set [5] concerns Mus musculus. The data set is described as follows: Suppression of blood glucose concentration in 0.3 to 4.5 mg/kg, ip GLP1(9-36)NH2-treated normoglycemic C57Bl/6J mouse at 30 mg/kg, po dosed 1 hrs before test by oral glucose-tolerance test. It counts as functional, organism-based. In a few lines: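 Male C57Bl/6J mice aged 10–11 weeks, n=6, fasted overnight. Rifampicin 60 mg/kg p.o. 2.5 h before the oGTT, compound p.o. 1 h before, GLP1(9-36)NH2 i.p. (0.3, 1, 3, 4.5 mg/kg) 15 min before. Glucose 2 g/kg orally. Tail-vein blood glucose by glucometer at 0, 15, 30, 60 and 90 min.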

Data set [6] is described as follows: Clearance in Wistar rat at 3 mg/kg, iv administered as single dose measured up to 24 hrs ESI-LC/MS-MS analysis. The note with it: in vivo.
Data set [7] is described as follows: AUClast in C57Bl6 mouse at 10 mg/kg, po administered as single dose measured up to 24 hrs ESI-LC/MS-MS analysis. The note with it: in vivo. Details: dose 10 mg/kg, time < 24 hr, route oral. It counts as ADME, organism-based. An outline of the steps:
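Single dose of compound: 3 mg/kg i.v. in solution (75% water : 25% of 75% Glycoferol/25% Cremophor) or 10 mg/kg p.o. as wet-milled suspension (0.6% methylcellulose, 0.5% Tween 80 in water); male Wistar rats n=3 per route, female C57Bl6 mice n=24 per route. Plasma sampled 0.25–24 h (p.o.), 0.083–24 h (i.v.); heparinized plasma, acetonitrile precipitation, ESI-LC/MS-MS (LOQ 1 ng/mL rat, 5 ng/mL mouse); noncompartmental analysis, linear trapezoidal.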

The species entered for data set [8] is Rattus norvegicus. The data set can be described thus: Inhibition of glucose-stimulated insulin secretion in dispersed rat pancreatic islets at 10 uM incubated for 2 hrs by ELISA. It counts as functional. In a few lines: (§3)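 Dispersed islets from male Sprague Dawley rats (collagenase digestion, Histopaque purification, Accutase dispersal, cultured up to 4 days). Pre-incubated 1 h in Krebs-Ringer with 5.6 mM glucose, then 2 h at 37 °C with 15 mM glucose, ±10 nM GLP1(9-36)NH2, ±compound 10 µM, DMSO vehicle; insulin by HTRF ELISA as % of total, n-fold vs control; N≥9.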

Data set [9] addresses Voltage-gated inwardly rectifying potassium channel KCNH2 (Homo sapiens, UniProt Q12809). The data set is described as follows: Inhibition of human ERG by patch clamp assay. (In patch-clamp work, channel activity is measured electrically.)
In a further data set the target is Cytochrome P450 3A4 (Homo sapiens, UniProt P08684). The data set is described as follows: Inhibition of CYP3A4 (unknown origin) using testosterone as substrate. It counts as ADME.
Cytochrome P450 3A4, sequence (P08684 whole entry): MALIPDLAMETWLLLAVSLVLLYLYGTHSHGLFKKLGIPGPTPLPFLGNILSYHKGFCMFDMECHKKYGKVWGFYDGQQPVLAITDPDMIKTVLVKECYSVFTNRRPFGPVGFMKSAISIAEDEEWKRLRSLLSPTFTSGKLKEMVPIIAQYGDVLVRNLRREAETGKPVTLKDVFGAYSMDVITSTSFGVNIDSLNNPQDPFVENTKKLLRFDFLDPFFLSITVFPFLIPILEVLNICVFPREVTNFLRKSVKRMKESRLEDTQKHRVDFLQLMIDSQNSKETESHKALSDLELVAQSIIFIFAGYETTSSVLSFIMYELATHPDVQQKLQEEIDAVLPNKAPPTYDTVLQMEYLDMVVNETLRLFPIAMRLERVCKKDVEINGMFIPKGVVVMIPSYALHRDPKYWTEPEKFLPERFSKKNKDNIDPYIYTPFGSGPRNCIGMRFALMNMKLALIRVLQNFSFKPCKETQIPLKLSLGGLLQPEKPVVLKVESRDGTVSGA
Data set [10] is filed under the species Rattus norvegicus. The data set is described as follows: Improvement in 10 nM GLP1(9-36)NH2-mediated glucose-stimulated insulin secretion in dispersed rat pancreatic islets at 10 uM incubated for 2 hrs by ELISA. It counts as functional. In a few lines:
as §3
(In general: An ELISA detects its analyte on a solid surface through an enzyme-linked reagent.)

Data set [11] deals with Mus musculus. The data set can be described thus: Suppression of blood glucose concentration in 4.5 mg/kg, ip GLP1(9-36)NH2-treated GLP-1R (-/-) C57Bl/6J mouse model at 30 mg/kg, po dosed 1 hrs before test and treated with 60 mg/kg, po OATP/MRP2 inhibitor rifampicin 2.5 hrs prior to oral glucose-tolerance test. It counts as functional, organism-based. An outline of the steps: as §2

The nature of data set [12]: Volume of distribution at steady state in C57Bl6 mouse at 3 mg/kg, iv administered as single dose measured up to 24 hrs ESI-LC/MS-MS analysis. It counts as ADME, organism-based. The note with it: in vivo, read-out: Vdss. An outline of the steps: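 Single dose of 3 mg/kg i.v. in water/Glycoferol/Cremophor solution to female C57Bl6 mice (n=24) or male Wistar rats (n=3). In rats, rifampicin 40 mg/kg p.o. was given 2 h before dosing where indicated. Plasma sampled at 0.083–24 h. ESI-LC/MS-MS after acetonitrile precipitation. Non-compartmental analysis.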

Data set [13] is filed under the species Rattus norvegicus. The data set can be described thus: Improvement in 10 nM GLP1(9-36)NH2-mediated glucose-stimulated insulin secretion in dispersed rat pancreatic islets at 10 uM incubated for 2 hrs under […] conditions by ELISA. It counts as functional.
Data set [14] can be described thus: Permeability from apical and basolateral in human Caco2/TC7 cells at pH 7.4 in presence of 0.5% BSA. It counts as ADME, cell-based. The note with it: caco2/tc7, pH 7.4.
Data set [15] can be described thus: Apparent permeability from apical and basolateral in human Caco2/TC7 cells at apical pH 6.5 with 0.5% BSA and basolateral pH 7.4 with 5% BSA at 20 uM incubated for 2 hrs by LC-MS/MS analysis. To be noted: caco2/tc7, pH 6.5 apical, pH 7.4 basolateral. In general terms: Caco-2 monolayers are a common model of the intestinal barrier.
The nature of data set [16]: Oral bioavailability in Wistar rat at 10 mg/kg administered as single dose treated 2 hrs after dosing with 40 mg/kg, po OATP/MRP2 inhibitor rifampicin and measured up to 24 hrs ESI-LC/MS-MS analysis. The note with it: in vivo. It counts as ADME, organism-based. An outline of the steps: as §1
Data set [17] in a line: Volume of distribution at steady state in Wistar rat at 3 mg/kg, iv administered as single dose measured up to 24 hrs ESI-LC/MS-MS analysis. The note with it: in vivo.
Data set [18] in a line: Metabolic lability in human liver microsomes incubated up to 20 mins by LC-MS/MS analysis.
Data set [19] can be described thus: Cmax in Wistar rat at 10 mg/kg, po administered as single dose treated 2 hrs after dosing with 40 mg/kg, po OATP/MRP2 inhibitor rifampicin and measured up to 24 hrs ESI-LC/MS-MS analysis. It counts as ADME, organism-based. Details: dose 10 mg/kg, route oral. To be noted: in vivo. In a few lines:
as §1

A short description of data set [20]: AUClast in Wistar rat at 10 mg/kg, po administered as single dose treated 2 hrs after dosing with 40 mg/kg, po OATP/MRP2 inhibitor rifampicin and measured up to 24 hrs ESI-LC/MS-MS analysis. It counts as ADME, organism-based. Details: dose 10 mg/kg, time < 24 hr, route oral. To be noted: in vivo. An outline of the steps: as §1
A short description of data set [21]: Stability in mouse plasma by LC-MS/MS analysis. It counts as ADME, cell-free.

Voltage-gated inwardly rectifying potassium channel KCNH2, sequence (Q12809 whole entry): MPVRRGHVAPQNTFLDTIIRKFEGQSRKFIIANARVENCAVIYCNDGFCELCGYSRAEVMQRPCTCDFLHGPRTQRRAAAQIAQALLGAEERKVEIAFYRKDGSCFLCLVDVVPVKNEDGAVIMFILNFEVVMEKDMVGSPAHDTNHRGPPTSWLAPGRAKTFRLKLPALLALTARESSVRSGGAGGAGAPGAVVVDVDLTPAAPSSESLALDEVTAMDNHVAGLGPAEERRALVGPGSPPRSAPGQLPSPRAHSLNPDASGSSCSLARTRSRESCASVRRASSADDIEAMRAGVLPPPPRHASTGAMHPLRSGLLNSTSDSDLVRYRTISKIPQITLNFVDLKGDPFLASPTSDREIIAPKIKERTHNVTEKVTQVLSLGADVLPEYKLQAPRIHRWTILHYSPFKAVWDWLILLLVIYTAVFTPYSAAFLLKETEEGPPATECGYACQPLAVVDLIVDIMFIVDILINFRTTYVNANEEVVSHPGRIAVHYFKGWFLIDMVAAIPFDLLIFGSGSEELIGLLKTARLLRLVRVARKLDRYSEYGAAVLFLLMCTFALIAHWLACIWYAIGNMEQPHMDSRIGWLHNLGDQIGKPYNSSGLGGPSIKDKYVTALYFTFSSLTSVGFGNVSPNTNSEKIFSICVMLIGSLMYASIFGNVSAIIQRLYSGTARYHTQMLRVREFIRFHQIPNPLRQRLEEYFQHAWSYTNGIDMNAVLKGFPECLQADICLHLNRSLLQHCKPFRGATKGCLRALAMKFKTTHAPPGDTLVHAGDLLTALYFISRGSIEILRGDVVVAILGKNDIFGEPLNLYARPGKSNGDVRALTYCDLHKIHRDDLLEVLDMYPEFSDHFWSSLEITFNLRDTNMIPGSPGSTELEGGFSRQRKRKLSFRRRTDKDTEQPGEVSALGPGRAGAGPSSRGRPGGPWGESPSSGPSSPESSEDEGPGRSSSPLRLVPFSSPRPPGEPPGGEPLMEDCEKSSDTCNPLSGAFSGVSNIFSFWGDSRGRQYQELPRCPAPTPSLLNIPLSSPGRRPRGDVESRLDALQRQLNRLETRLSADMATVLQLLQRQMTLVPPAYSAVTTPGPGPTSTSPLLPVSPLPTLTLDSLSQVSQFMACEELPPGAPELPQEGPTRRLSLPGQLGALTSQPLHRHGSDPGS

One may read the AUC(0-t) as the area under the concentration-time curve up to a stated or last time point. A lower AUC(0-t) goes with less exposure. As a reminder, the IC50 is the concentration at which inhibition is half-maximal. A high value points to weaker potency. A word on the bioavailability: it is the share of a dose that reaches the circulation, judged against a reference dose that is usually intravenous. Higher therefore signals much systemic uptake. As a reminder, the Vdss is the apparent volume that relates the amount in the body to the concentration in plasma or blood. By Cmax is commonly meant the peak of the concentration-time curve. Consider `CC(C)(C)OC(=O)n1c2c(c3ccccc31)C[C@H]1C(=O)N3C[C@@H](CC(=O)O)C[C@H]3[C@@H]2N1C(=O)CC1CCC(F)(F)CC1`, for which the clearance in data set [1] is 1.15 L/h/kg. The results for the Stability in data set [2] and in [21] were 100% and 98%, respectively. The dose excreted in [3] came to 74%. Besides, the outcome in the data set on Mus musculus [4], in the data set on Mus musculus [11] and in the data set listed under Rattus norvegicus [13] was inactive. Moreover, the Activity entry with Mus musculus [5] is “Dose-dependent effect”. The CL in [6] is 7.06 L/h/kg. For the same molecule, the area under the curve AUC(0-t) at 24 h in data set [7] came to 0.109 µg·h/mL; in data set [20] it was 7.34 µg·h/mL. Also, in the data set filed under Rattus norvegicus [8], the inhibition entry is “inactive”. For the same molecule, the concentration for half-maximal inhibition (IC50) in data set [9] was above 30 µM; against Cytochrome P450 3A4, above 50 µM. Also, the result in the data set listed under Rattus norvegicus [10] was Active. Also, the Vd in data set [12] is 0.934 L/kg. The permeability in [14] is on record as 0.18 ×10⁻⁷ cm/s. Also, in data set [15], the Papp is listed as 32 ×10⁻⁷ cm/s. In addition, the bioavailability in data set [16] is 100%. The molecule also had a Vdss in data set [17] of 2.29 L/kg. Further, the metabolized at 20 min in data set [18] turned out to be 20%. Moreover, in data set [19], the Cmax was found to be 1.13 µg/mL.
